Experimental data reported in ChEMBL document CHEMBL3227958, “A preliminary structure-activity study of the mixed-function oxidase inhibitor 7,8-benzoflavone” (J Med Chem, 1979).

Columns and labels:
[1] = Inhibition of benzo(alpha)pyrene monooxygenase in phenobarbital-treated Sprague-Dawley rat liver microsomes using [3H]benzo(alpha)pyrene as substrate after 15 mins by liquid scintillation spectrometry; settings: read-out: I50
Outline: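 Microsomes came from male Sprague-Dawley rats (60-80 g) given phenobarbital 80 mg/kg ip in saline on 3 days, then starved 24 h. The assay used 0.400 mg/mL protein, NADP/glucose 6-phosphate/G6PDH and 60 μM [3H]benzo[a]pyrene for 15 min at 37 °C. Hexane/alkali extraction was followed by scintillation counting, minus an ethanolic-NaOH-treated microsome blank. I50 used ≥4 inhibitor concentrations, log-dose plot, three replicates.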

[2] = Inhibition of benzo(alpha)pyrene monooxygenase in 3-methylcholanthrene-treated Sprague-Dawley rat liver microsomes using [3H]benzo(alpha)pyrene as substrate after 15 mins by liquid scintillation spectrometry; settings: read-out: I50
Outline: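 Liver microsomes from male Sprague-Dawley rats (60-80 g) given 3-methylcholanthrene 20 mg/kg ip in corn oil on 2 days, then starved 24 h. Run with 0.200 mg/mL protein, NADPH-generating system and 60 μM [3H]benzo[a]pyrene for 15 min at 37 °C. Hydroxylated products were taken into alkali and counted. I50 came from log concentration vs % activity, with at least four concentrations and triplicates.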

[3] = system: benzo(alpha)pyrene monooxygenase; experiment: Inhibition of benzo(alpha)pyrene monooxygenase in phenobarbital-treated Sprague-Dawley rat liver microsomes using [3H]benzo(alpha)pyrene as substrate at 100 uM after 15 mins by liquid scintillation spectrometry; settings: liver microsomes from phenobarbital-treated rats, probe [3H]benzo(alpha)pyrene
Outline: (§1)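 Single-concentration change in benzo[a]pyrene oxidation versus solvent controls, using phenobarbital-induced male Sprague-Dawley rat liver microsomes at 0.400 mg/mL protein. Conditions: 60 μM [3H]benzo[a]pyrene, NADPH-generating system, 15 min at 37 °C. Termination used ethanolic NaOH, then hexane extraction and scintillation counting of the lower phase, corrected with an ethanolic-NaOH-treated microsome blank. Three replicates.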

[4] = Stimulation of benzo(alpha)pyrene monooxygenase in phenobarbital-treated Sprague-Dawley rat liver microsomes using [3H]benzo(alpha)pyrene as substrate at 99 uM after 15 mins by liquid scintillation spectrometry; format: ADME; settings: 0.25 h; outline: as §1
[5] = system: benzo(alpha)pyrene monooxygenase; experiment: Inhibition of benzo(alpha)pyrene monooxygenase in 3-methylcholanthrene-treated Sprague-Dawley rat liver microsomes using [3H]benzo(alpha)pyrene as substrate at 99 uM after 15 mins by liquid scintillation spectrometry; settings: liver microsomes from 3-methylcholanthrene-treated rats, probe [3H]benzo(alpha)pyrene
Outline: (§2)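 Percent inhibition or stimulation was measured at the single stated inhibitor concentration, relative to solvent-only controls. Hepatic microsomes were from 3-methylcholanthrene-pretreated male Sprague-Dawley rats, used at 0.200 mg/mL protein with an NADPH-generating system. Substrate was 60 μM [3H]benzo[a]pyrene, incubated 15 min at 37 °C. The reaction was stopped with NaOH in 80% ethanol, hexane-extracted, and the aqueous phase counted. Triplicate samples.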

[6] = system: benzo(alpha)pyrene monooxygenase; experiment: Inhibition of benzo(alpha)pyrene monooxygenase in phenobarbital-treated Sprague-Dawley rat liver microsomes using [3H]benzo(alpha)pyrene as substrate at 104 uM after 15 mins by liquid scintillation spectrometry; settings: liver microsomes from phenobarbital-treated rats, probe [3H]benzo(alpha)pyrene; outline: as §1
[7] = system: benzo(alpha)pyrene monooxygenase; experiment: Inhibition of benzo(alpha)pyrene monooxygenase in 3-methylcholanthrene-treated Sprague-Dawley rat liver microsomes using [3H]benzo(alpha)pyrene as substrate at 100 uM after 15 mins by liquid scintillation spectrometry; settings: liver microsomes from 3-methylcholanthrene-treated rats, probe [3H]benzo(alpha)pyrene; outline: as §2
[8] = Stimulation of benzo(alpha)pyrene monooxygenase in phenobarbital-treated Sprague-Dawley rat liver microsomes using [3H]benzo(alpha)pyrene as substrate at 100 uM after 15 mins by liquid scintillation spectrometry; format: ADME; settings: 0.25 h; outline: as §1
[9] = system: benzo(alpha)pyrene monooxygenase; experiment: Inhibition of benzo(alpha)pyrene monooxygenase in phenobarbital-treated Sprague-Dawley rat liver microsomes using [3H]benzo(alpha)pyrene as substrate at 99 uM after 15 mins by liquid scintillation spectrometry; settings: liver microsomes from phenobarbital-treated rats, probe [3H]benzo(alpha)pyrene; outline: as §1
[10] = Stimulation of benzo(alpha)pyrene monooxygenase in phenobarbital-treated Sprague-Dawley rat liver microsomes using [3H]benzo(alpha)pyrene as substrate at 98 uM after 15 mins by liquid scintillation spectrometry; format: ADME; settings: 0.25 h; outline: as §1
[11] = Stimulation of benzo(alpha)pyrene monooxygenase in phenobarbital-treated Sprague-Dawley rat liver microsomes using [3H]benzo(alpha)pyrene as substrate at 200 uM after 15 mins by liquid scintillation spectrometry; format: ADME; settings: 0.25 h; outline: as §1
[12] = Stimulation of benzo(alpha)pyrene monooxygenase in 3-methylcholanthrene-treated Sprague-Dawley rat liver microsomes using [3H]benzo(alpha)pyrene as substrate at 200 uM after 15 mins by liquid scintillation spectrometry; format: ADME; settings: 0.25 h; outline: as §2

| SMILES | IC50 [1] | IC50 [2] | other results |
| --- | --- | --- | --- |
| COc1ccccc1-c1cc(=O)c2ccc3ccccc3c2o1 | > 100 µM | 13 µM | inhibition at 0.25 h, 100 µM [3]: 34% |
| O=c1cc(-c2ccc([N+](=O)[O-])cc2)oc2c1ccc1ccccc12 | > 99 µM | > 99 µM | Activity [4]: 33%; inhibition at 0.25 h, 99 µM [5]: 0% |
| O=c1cc(-c2cccc([N+](=O)[O-])c2)oc2c1ccc1ccccc12 | > 100 µM | > 100 µM | inhibition at 0.25 h, 100 µM [7]: 36%; Activity [8]: 42% |
| O=c1cc(-c2ccc3ccccc3c2)oc2c1ccc1ccccc12 | > 100 µM | 11 µM | inhibition at 0.25 h, 100 µM [3]: 0% |
| O=c1cc(-c2ccc(Cl)cc2)oc2c1ccc1ccccc12 | > 99 µM | 13 µM | inhibition at 0.25 h, 99 µM [9]: 0% |
| O=c1cc(-c2ccccc2)oc2c1ccc1ccccc12 [ALPHA-NAPHTHOFLAVONE] | > 100 µM | 10 µM | Activity [8]: 21% |
| COc1cccc(-c2cc(=O)c3ccc4ccccc4c3o2)c1 | > 98 µM | 11 µM | Activity [10]: 9% |
| COc1ccc(-c2cc(=O)c3ccc4ccccc4c3o2)cc1 | > 100 µM | > 100 µM | inhibition at 0.25 h, 100 µM [7]: 46%; inhibition at 0.25 h, 100 µM [3]: 0% |

Now from value to compound, other results behind:

| IC50 [1] | IC50 [2] | SMILES | other results |
| --- | --- | --- | --- |
| > 97 µM | > 97 µM | O=c1cc(-c2ccccc2)oc2c1cc(Br)c1ccccc12 | – |
| > 104 µM | > 104 µM | c1ccc(-c2cc3ccc4ccccc4c3o2)cc1 | inhibition at 0.25 h, 104 µM [6]: 34% |
| 82 µM | 31 µM | Nc1cc2c(=O)cc(-c3ccccc3)oc2c2ccccc12 | – |
| > 100 µM | > 100 µM | O=c1c(-c2ccccc2)coc2c1ccc1ccccc12 | inhibition at 0.25 h, 100 µM [7]: 18%; Activity [8]: 6% |
| > 200 µM | > 200 µM | O=c1cc(-c2ccccc2)oc2c1cc([N+](=O)[O-])c1ccccc12 | Activity [11]: 43%; Activity [12]: 34% |
